Laboratory results published in ChEMBL document CHEMBL4715831, “Design and synthesis of 2-((1H-indol-3-yl)thio)-N-phenyl-acetamides as novel dual inhibitors of respiratory syncytial virus and influenza virus A” (Eur J Med Chem, 2020).

Columns and labels:
[1] = test system: Respiratory syncytial virus; assay: Antiviral activity against GFP-fused wild-type RSV subgroup A Long infected in human HEp-2 cells measured 24 to 72 hrs post infection by fluorescence assay; type: functional, cell-based
How it was run: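 HEp-2 cells plated, then after 24 h infected with RSV-mGFP using 3-fold serially diluted inocula starting from 3 × 10^4 pfu/well. Compounds came from a 100 mM DMSO stock, diluted as indicated. RFU read at 479/517 nm at 24, 48 and 72 h post-infection, with non-infected cells as background. Mean ± SD of at least three experiments.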

[2] = Cytotoxicity against HEK293T cells assessed as reduction in cell viability measured after 48 hrs by CCK8 assay; type: cell-based, HEK-293T; conditions: human
How it was run: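 293T cells treated for 48 h with six compound concentrations from 12.5 to 200 μM, with DMSO-only cells as control. CCK-8 then added for 1 h at 37 °C and OD read at 450 nm. Mean ± SD of three experiments.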

[3] = test system: Influenza A virus; assay: Antiviral activity against Influenza A virus A/WSN/33(H1N1) infected in human HEK293T cells measured after 24 hrs by Gaussia luciferase reporter gene method; type: functional, organism-based; conditions: A/WSN/1933(H1N1); for EC50: HEK-293T
How it was run: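 HEK293T cells carrying a Gaussia luciferase reporter that is activated by IAV, infected with A/WSN/33 (H1N1) for 1 h at room temperature, then cultured 24 h at 37 °C with serially diluted compound. Supernatant Gluc read with coelenterazine-h (16.7 μM in PBS) as 0.5-s photon counts. Normalized to control set as 100%; ribavirin positive control; three experiments.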

[4] = Safety index, ratio of CC50 for HEK293T cells to EC50 for antiviral activity against Influenza A virus A/WSN/33(H1N1) infected in human HEK293T cells; type: toxicity, cell-based; conditions: read-out: Ratio CC50/EC50
[5] = Cytotoxicity against human HEp-2 cells assessed as reduction in cell viability measured after 48 hrs by MTS assay; type: cell-based
How it was run: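 HEp-2 cells plated; after 24 h, compound added and cells incubated 48 h. MTS (2 mg/ml) then added for 3 h at 37 °C in 5% CO2 and absorbance read at 490 nm. Untreated control set as 100%.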

[6] = Safety index, ratio of CC50 for human HEp-2 cells to EC50 for GFP-fused wild-type RSV subgroup A long infected in human HEp-2 cells; type: toxicity, cell-based; conditions: read-out: Ratio CC50/EC50
[7] = test system: Influenza A virus; assay: Antiviral activity against Influenza A virus A/WSN/33(H1N1) infected in MDCK cells measured after 24 hrs by Gaussia luciferase reporter gene method; type: functional, organism-based; conditions: A/WSN/1933(H1N1)
How it was run: (§1)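 MDCK cells infected with IAV A/WSN/33 (H1N1) or H3N2 for 1 h at room temperature, then cultured in fresh DMEM with serially diluted compound for 24 h at 37 °C. Gluc activity in the medium read with coelenterazine-h (16.7 μM in PBS). Normalized to control set as 100%; ribavirin positive control; mean ± SD of three experiments.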

[8] = Antiviral activity against H3N2 infected in MDCK cells measured after 24 hrs by Gaussia luciferase reporter gene method; type: functional, cell-based, H3N2 subtype; conditions: Influenza A virus; how it was run: as §1

Structure (SMILES) | Activity [1] | EC50 [1] [µM] | CC50 at 48 h [2] [µM] | EC50 [3] [µM] | selectivity ratio [4] | CC50 at 48 h [5] [µM] | selectivity ratio [6] | EC50 [7] [µM] | EC50 [8] [µM] | Activity [3]
CCOc1ccccc1NC(=O)CSc1c[nH]c2c(OC)cccc12 | Dose-dependent effect | 0.43 | > 100 | 12.2 | > 8.24 | 0.61 | 1.42 |  |  | 
Cn1cc(SCC(=O)Nc2cccc(Cl)c2Cl)c2ccccc21 |  | > 128 | > 100 | 14 | > 7.26 | > 1000 |  |  |  | 
CCOc1ccccc1NC(=O)CSc1c[nH]c2c(Cl)cccc12 |  | 4.46 | > 100 | 1.75 | > 57.5 | 262 | 58.8 | 4.33 | 1.83 | 
Cn1cc(S(=O)(=O)CC(=O)Nc2cccc(Cl)c2Cl)c2ccccc21 |  | 19.9 | > 100 | 36.3 | > 2.75 | 275 | 13.8 |  |  | 
O=C(CSc1c[nH]c2ncccc12)Nc1ccc(Cl)c(Cl)c1 |  | > 128 | > 100 | 31.6 | > 3.1 | > 256 |  |  |  | 
O=C(CSc1c[nH]c2cccc(Cl)c12)Nc1ccc(Cl)c(Cl)c1 |  | 25.3 | 34.7 | 5.72 | 5.95 | 27.7 | 1.09 |  |  | 
O=C(CSc1c[nH]c2cc(Cl)ccc12)Nc1ccc(Cl)c(Cl)c1 |  | 14 | 67.8 | 7.36 | 9.16 | 27.8 | 1.99 |  |  | 
Cn1cc([S+]([O-])CC(=O)Nc2ccccc2Cl)c2ccccc21 (centres undefined) |  | 12.3 | > 100 | 29.8 | > 3.36 | 97.4 | 7.89 |  |  | 
CCOc1ccccc1NC(=O)CSc1c[nH]c2ccc(Cl)cc12 |  | 18.1 | 37.6 | 4.19 | 8.97 | 204 | 11.3 |  |  | 
CCOc1ccccc1NC(=O)CSc1c[nH]c2cccc(Cl)c12 | Dose-dependent effect | 2.45 | 25.2 | 0.58 | > 41 | 7.15 | 2.92 | 2.67 | 2.33 | Dose-dependent effect
Cn1cc(SCC(=O)Nc2ccc(Cl)cc2Cl)c2ccccc21 |  | > 128 | > 100 | 11.9 | > 8.38 | > 1000 |  |  |  | 
Cn1cc(SCC(=O)Nc2cc(Cl)ccc2Cl)c2ccccc21 |  | > 128 | > 100 | 15.8 | > 6.38 | 76.9 |  |  |  | 
CCOc1ccccc1NC(=O)CSc1c[nH]c2ncccc12 |  | > 128 | > 100 | 31.4 | > 3.21 | > 1000 |  |  |  | 
Cn1cc(SCC(=O)Nc2ccc(Cl)cc2)c2ccccc21 |  | > 128 | > 100 | 9.82 | > 10.2 | 31.4 |  |  |  | 
Cn1cc([S+]([O-])CC(=O)Nc2cccc(Cl)c2)c2ccccc21 (centres undefined) |  | > 128 | > 100 | 39.3 | > 2.55 | > 1000 |  |  |  | 
Cn1cc([S+]([O-])CC(=O)Nc2ccc(Cl)cc2)c2ccccc21 (centres undefined) |  | > 128 | > 100 | 9.93 | > 10 | 61.9 |  |  |  | 
Cn1cc(S(=O)(=O)CC(=O)Nc2ccc(Cl)cc2Cl)c2ccccc21 |  | > 128 | > 100 | 33.7 | > 2.97 | > 1000 |  |  |  | 
COc1cccc2c(SCC(=O)Nc3ccc(Cl)c(Cl)c3)c[nH]c12 |  | 17.3 | > 100 | 13.8 | > 7.21 | 39.5 | 2.28 |  |  | 
CCOc1ccccc1NC(=O)CSc1c[nH]c2cc(OC)ccc12 |  | 23.1 | 88.2 | 4.48 | 15.4 | 35.2 | 1.53 |  |  | 
COc1ccc2c(SCC(=O)Nc3ccc(Cl)c(Cl)c3)c[nH]c2c1 | Dose-dependent effect | 5.79 | 78.4 | 15.8 | 5 | 42.7 | 7.16 |  |  | 
Cn1cc(SCC(=O)Nc2ccccc2Cl)c2ccccc21 |  | > 128 | > 100 | 27.9 | > 3.59 | > 1000 |  |  |  | 
COc1cccc2[nH]cc(SCC(=O)Nc3ccc(Cl)c(Cl)c3)c12 |  | > 128 | > 100 | 15.1 | > 6.61 | > 256 |  |  |  | 
Cn1cc(S(=O)(=O)CC(=O)Nc2cc(Cl)ccc2Cl)c2ccccc21 |  | > 128 | > 100 | 18 | > 6.72 | > 1000 |  |  |  | 
COc1ccc2[nH]cc(SCC(=O)Nc3ccc(Cl)c(Cl)c3)c2c1 |  | 16.6 | 61.8 | 15.5 | 4.19 | 46.4 | 2.79 |  |  | 
O=C(CSc1c[nH]c2c(Cl)cccc12)Nc1ccc(Cl)c(Cl)c1 |  | 18.1 | 49.1 | 10.4 | 4.69 | 32.8 | 1.81 |  |  | 
O=C(CSc1c[nH]c2ccc(Cl)cc12)Nc1ccc(Cl)c(Cl)c1 |  | 9.95 | 42.7 | 7.62 | 5.53 | 35.2 | 3.54 |  |  | 
Cn1cc(SCC(=O)Nc2cccc(Cl)c2)c2ccccc21 |  | 23.9 | > 100 | 9.98 | > 10 | 18.9 | 0.79 |  |  | 
CCOc1ccccc1NC(=O)CSc1c[nH]c2cccc(OC)c12 |  | 12.3 | > 100 | 11.2 | > 8.8 | 220 | 17.9 |  |  | 
